From ChEMBL document CHEMBL3875149, “New piperidine-hydrazone derivatives: Synthesis, biological evaluations and molecular docking studies as AChE and BChE inhibitors” (Eur J Med Chem, 2016)

Tests used:
[1] = Antioxidant activity assessed as inhibition of beta carotene/ linoleic acid peroxidation after 120 mins by spectrophotometric analysis; format: functional
In short: (§1)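 Spectrophotometric radical-scavenging or β-carotene bleaching test, with DMSO as negative control and BHT and α-tocopherol as positive controls. The value is reported as IC50 in µM.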

[2] = Antioxidant activity assessed as DPPH free radical scavenging activity after 2 hrs by spectrophotometric analysis; format: functional; in short: as §1
[3] = Antioxidant activity assessed as ABTS radical scavenging activity by spectrophotometric analysis; format: functional; in short: as §1
[4] = Antioxidant activity assessed as cupric reducing capacity after 1 hr by spectrophotometric analysis; format: functional
Acetylcholinesterase = Acetylcholinesterase (Electrophorus electricus, UniProt O42275); assay: Inhibition of electric eel acetylcholinesterase using acetylthiocholine iodide as substrate by Ellman's method
Chain of Acetylcholinesterase (O42275 whole entry): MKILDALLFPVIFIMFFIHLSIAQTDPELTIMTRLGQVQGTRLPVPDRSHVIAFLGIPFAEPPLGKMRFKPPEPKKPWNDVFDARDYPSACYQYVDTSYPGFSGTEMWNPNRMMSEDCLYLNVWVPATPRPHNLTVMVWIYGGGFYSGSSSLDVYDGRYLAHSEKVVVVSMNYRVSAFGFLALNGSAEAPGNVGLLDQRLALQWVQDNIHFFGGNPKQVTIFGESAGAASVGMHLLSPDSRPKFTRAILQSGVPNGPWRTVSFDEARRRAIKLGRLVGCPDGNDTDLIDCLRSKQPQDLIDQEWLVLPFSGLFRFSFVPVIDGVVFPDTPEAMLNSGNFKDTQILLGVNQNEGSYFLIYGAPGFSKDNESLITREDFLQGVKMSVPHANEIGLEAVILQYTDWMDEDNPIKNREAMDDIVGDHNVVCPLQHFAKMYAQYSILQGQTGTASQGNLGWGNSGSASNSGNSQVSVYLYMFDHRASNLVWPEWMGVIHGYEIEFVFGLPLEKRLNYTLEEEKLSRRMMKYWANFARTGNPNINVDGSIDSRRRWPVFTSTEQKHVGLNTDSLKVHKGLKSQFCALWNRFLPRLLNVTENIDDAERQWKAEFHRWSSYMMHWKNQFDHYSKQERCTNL

Cholinesterase = Cholinesterase (Equus caballus, UniProt P81908); assay: Inhibition of horse serum butyrylcholinesterase by Ellman's method
Chain of Cholinesterase (P81908 whole entry): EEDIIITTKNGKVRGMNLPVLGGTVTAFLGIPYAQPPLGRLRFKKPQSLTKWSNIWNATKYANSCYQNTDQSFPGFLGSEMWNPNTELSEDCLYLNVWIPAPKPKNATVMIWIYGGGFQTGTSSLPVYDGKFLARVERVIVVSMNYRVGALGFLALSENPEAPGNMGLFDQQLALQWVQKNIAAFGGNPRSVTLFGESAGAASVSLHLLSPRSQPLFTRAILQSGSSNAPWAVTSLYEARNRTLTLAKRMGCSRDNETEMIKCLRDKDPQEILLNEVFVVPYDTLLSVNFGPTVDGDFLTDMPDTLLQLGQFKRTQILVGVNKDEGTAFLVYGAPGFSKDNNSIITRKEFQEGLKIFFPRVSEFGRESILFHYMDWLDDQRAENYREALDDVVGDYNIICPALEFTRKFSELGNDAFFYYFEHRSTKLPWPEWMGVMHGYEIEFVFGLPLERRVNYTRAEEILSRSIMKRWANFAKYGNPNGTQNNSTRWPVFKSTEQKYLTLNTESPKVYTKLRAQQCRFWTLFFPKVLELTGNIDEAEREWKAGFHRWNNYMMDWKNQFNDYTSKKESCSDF
In short: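 Spectrophotometric Ellman assay using horse serum BChE, run alongside a parallel electric eel AChE assay. Inhibition reported as IC50 in µM.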

[5] = Cytotoxicity against human A549 cells assessed as decrease in cell viability after 24 hrs by MTT assay; format: functional, cell-based; conditions: A549, 24 h
In short: (§2)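 A549 cells were kept in RPMI and BJ fibroblasts in EMEM, each with 10% FBS and 1% penicillin/streptomycin at 37℃ and 5% CO2. MTT was added at 0.5 mg/mL final for 3 h, formazan was dissolved in DMSO and read at 540 nm. Survival is expressed as % of the 0.1% DMSO control, and IC50 was derived from it.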

[6] = Cytotoxicity against human BJ cells assessed as decrease in cell viability after 24 hrs by MTT assay; format: toxicity, cell-based; in short: as §2

CCOC(=O)N1CCC(=NNC(=O)c2ccc(F)cc2C(F)(F)F)CC1
IC50 [1]: 68.2 µM | IC50 [2]: 86.8 µM | IC50 [3]: 41.9 µM | A0.5 [4]: 25.6 µM | IC50 (Acetylcholinesterase): 124 µM | IC50 (Cholinesterase): 99.6 µM | IC50 [5]: > 400 µM | IC50 at 24 h [6]: > 400 µM

CCOC(=O)N1CCC(=NNC(=O)c2ccc([N+](=O)[O-])cc2)CC1
IC50 [1]: 40.2 µM | IC50 [2]: 51.7 µM | IC50 [3]: 10.9 µM | A0.5 [4]: 13.3 µM | IC50 (Acetylcholinesterase): 125 µM | IC50 (Cholinesterase): 156 µM | IC50 [5]: > 400 µM | IC50 at 24 h [6]: > 400 µM

O=C(NN=C1CC(c2ccccc2)NC(c2ccccc2)C1)c1ccc(F)cc1 (stereo not given)
IC50 [1]: 56.6 µM | IC50 [2]: 66 µM | IC50 [3]: 83.7 µM | A0.5 [4]: 59.6 µM | IC50 (Acetylcholinesterase): 91.1 µM | IC50 (Cholinesterase): 72.8 µM | IC50 [5]: > 400 µM | IC50 at 24 h [6]: > 400 µM

O=C(NN=C1CC(c2ccccc2)NC(c2ccccc2)C1)c1ccc(F)cc1C(F)(F)F (stereo not given)
IC50 [1]: 115 µM | IC50 [2]: 88.3 µM | IC50 [3]: 88.5 µM | A0.5 [4]: 88.2 µM | IC50 (Acetylcholinesterase): 49.5 µM | IC50 (Cholinesterase): 52.4 µM | IC50 [5]: > 400 µM | IC50 at 24 h [6]: > 400 µM

CCOC(=O)N1CCC(=NNC(=O)c2ccc(C(F)(F)F)cc2F)CC1
IC50 [1]: 77.4 µM | IC50 [2]: 86 µM | IC50 [3]: 59.5 µM | A0.5 [4]: 27.3 µM | IC50 (Acetylcholinesterase): 123 µM | IC50 (Cholinesterase): 95.1 µM | IC50 [5]: > 400 µM | IC50 at 24 h [6]: > 400 µM

O=C(NN=C1CC(c2ccccc2)NC(c2ccccc2)C1)c1ccccc1 (stereo not given)
IC50 [1]: 41.9 µM | IC50 [2]: 42 µM | IC50 [3]: 238 µM | A0.5 [4]: 45.4 µM | IC50 (Acetylcholinesterase): 99.7 µM | IC50 (Cholinesterase): 66 µM | IC50 [5]: > 400 µM | IC50 at 24 h [6]: > 400 µM

O=C(NN=C1CC(c2ccccc2)NC(c2ccccc2)C1)c1ccc([N+](=O)[O-])cc1 (stereo not given)
IC50 [1]: 45.2 µM | IC50 [2]: 88.1 µM | IC50 [3]: 170 µM | A0.5 [4]: 17.8 µM | IC50 (Acetylcholinesterase): 63.9 µM | IC50 (Cholinesterase): 86.8 µM | IC50 [5]: > 400 µM | IC50 at 24 h [6]: > 400 µM

CCOC(=O)N1CCC(=NNC(=O)c2ccc(OC)cc2)CC1
IC50 [2]: 85.4 µM | IC50 [3]: 38.3 µM | A0.5 [4]: 36.9 µM | IC50 (Acetylcholinesterase): 101 µM | IC50 (Cholinesterase): 82.2 µM | IC50 [5]: > 400 µM

Cc1c(C)c2c(c(C)c1O)CC[C@@](C)(CCC[C@H](C)CCC[C@H](C)CCCC(C)C)O2 [ALPHA-TOCOPHEROL]
IC50 [1]: 4.5 µM | IC50 [2]: 12.3 µM | IC50 [3]: 4.87 µM | A0.5 [4]: 40.5 µM

Cc1cc(C(C)(C)C)c(O)c(C(C)(C)C)c1 [BUTYLATED HYDROXYTOLUENE]
IC50 [1]: 2.34 µM | IC50 [2]: 55 µM | IC50 [3]: 2.91 µM | A0.5 [4]: 3.8 µM
